Published values pooled from the literature.
Target: Serine/threonine-protein kinase 24 (STK24, Homo sapiens, UniProt Q9Y6E0)

| Structure (SMILES) | effect on | method | concentration | remaining binding [%] |
| --- | --- | --- | --- | --- |
| c1cnn2ncc(-c3ccnc(N4CCC45COC5)n3)c2c1 | binding | – | 1 µM | 74 |
| Cc1nc(Cc2cccc(C(F)(F)F)c2)sc1-c1ccc(C(N)=O)nc1 | cell-free assay | competition with immobilised ligand | 1 µM | 100 |
| CCN1CCN(Cc2ccc(C(=O)Nc3ccc(C)c(Oc4ccc5c(c4)CC(=O)N5)c3)cc2C(F)(F)F)CC1 | binding | competition with immobilised ligand | 1 µM | 94 |
| CCS(=O)(=O)c1cc2cc(C[C@](O)(CC(C)(C)c3ccc(F)cc3C(N)=O)C(F)(F)F)[nH]c2cn1 | cell-free assay | competition with immobilised ligand | 1 µM | 86 |
| N[C@H]1CCN(c2nccc(-c3cnn4ncccc34)n2)C1 | binding | – | 1 µM | 83 |
| Cc1cnc(Nc2ccc(C(=O)N3CCC(N4CCCC4)CC3)cc2)nc1-c1cc2ccccc2s1 | binding | competition with immobilised ligand | 1 µM | 84 |
| CC1CCCN1c1nccc(-c2cnn3ncccc23)n1 (stereo not shown) | binding | – | 1 µM | 100 |
| O=C(NCCCN1CCOCC1)c1ccc(Nc2ncc(Cl)c(-c3ccc(Cl)s3)n2)cc1 | binding | competition with immobilised ligand | 1 µM | 17 |
| CN(C(=O)c1ccccc1)c1cc(N(C)c2ccc3c(c2)CCc2ccc(C(=O)NCCN4CCOCC4)cc2C3=O)ccc1F | cell-free assay | competition with immobilised ligand | 1 µM | 100 |
| O=C(c1ccc(Nc2nccc(-c3cc4ccccc4s3)n2)cc1)N1CCC(N2CCCC2)CC1 | binding | competition with immobilised ligand | 1 µM | 83 |
| CN(CCCC(F)(F)F)c1nccc(-c2cnn3ncccc23)n1 | binding | – | 1 µM | 100 |
| Cn1nc(C(=O)NCc2ccc(C(=O)O)cc2)cc1-c1ccc2[nH]ccc2c1 | cell-free assay | competition with immobilised ligand | 0.1 µM | 97 |
| F[C@@H]1CCN(c2nccc(-c3cnn4ncccc34)n2)C1 | binding | – | 1 µM | 93 |
| O=C(Nc1c[nH]nc1C(=O)NC1CCNCC1)c1cc(F)cc(F)c1 | binding | competition with immobilised ligand | 1 µM | 91 |
| FC(F)(F)c1ccc2c(c1)nc(-c1cccnc1)n2C1CC1 | cell-free assay | competition with immobilised ligand | 1 µM | 100 |
| CN(C)c1nccc(-c2cnc3ncccn23)n1 | binding | – | 1 µM | 94 |
| O=C(NC[C@@H]1[C@H]2CN(C(=O)OCc3cc(C(F)(F)F)cc(C(F)(F)F)c3)C[C@@H]12)c1ccc2[nH]nnc2c1 | cell-free assay | competition with immobilised ligand | 1 µM | 90 |
| COc1cnc(Nc2cccc(S(N)(=O)=O)c2)nc1N1CCN(c2ccccc2)C(=O)C1 | binding | competition with immobilised ligand | 1 µM | 97 |
| c1cncc(-c2cccc(Nc3nccc(NC4CCCCC4)n3)c2)c1 | binding | competition with immobilised ligand | 10 µM | 93 |
